Measured values collected from several papers.
Compare with care: the assays were run in different laboratories.

SMILES	cell line	assay	conditions	IC50
Cc1c[nH]c(/C=C2\C(=O)Nc3ccccc32)c1CCC(=O)O	SW780	cell growth or viability, MTT	5 days	6000 nM
C[C@H](Nc1ncnc2nc[nH]c12)c1cc2cccc(Cl)c2c(=O)n1-c1ccccc1	CD4+ T	IL-2 release, inhibitor		1.9 nM
O=C1CCCCC1C1C2C=CC=CC1/C(=C/c1ccccc1)C2 (stereo not shown)	Jurkat	cell growth or viability, flow cytometry		82 nM
O=c1c(O[C@@H]2O[C@H](CO)[C@@H](O)[C@H](O)[C@H]2O)c(-c2ccc(O)c(O)c2)oc2cc(O)cc(O)c12	SW780	cell growth or viability, ATP luminescence	72 h	20100 nM
COc1cc(Nc2nccc(-c3cnn4nc(OC)ccc34)n2)cc(C(F)(F)F)c1	LN-229	cell growth or viability, ATP luminescence		580 nM
C[C@@H](Oc1cc(-c2cnn(C3CCNCC3)c2)cnc1N)c1c(Cl)ccc(F)c1Cl	Rh4	cell growth or viability	72 h	580 nM
CC(C)(C)SCCCC1=CC2C=CC=CC1C2C1CCCCC1=O (stereo not shown)	Jurkat	cell growth or viability, flow cytometry		57 nM
Cc1[nH]c(/C=C2\C(=O)Nc3ccc(S(=O)(=O)N(C)c4cccc(Cl)c4)cc32)c(C)c1C(=O)N1CCN(C)CC1	Rh4	cell growth or viability	72 h	2210 nM
COc1cccc2c1C(=O)c1c(O)c3c(c(O)c1C2=O)C[C@@](O)(C(=O)CO)C[C@@H]3O[C@H]1C[C@H](N)[C@H](O)[C@H](C)O1	MIA PaCa-2	cell growth or viability, MTS	48 h	49 nM
O=c1c(O)c(-c2ccc(O)c(O)c2)oc2cc(O)cc(O)c12	SW780	cell growth or viability, ATP luminescence	72 h	43400 nM
CC(=O)c1ccc(/N=N/c2cc(/C=C/C(=O)O)ccc2O)cc1	PaCa-2	cell growth or viability, MTT		> 50000 nM
COc1nc(OCc2cccc(-c3ccccc3)c2C)ccc1CNCCNC(C)=O	MC-38	cell growth or viability, MTT		2900 nM
Oc1ccc(C(c2c[nH]c3ccccc23)c2c[nH]c3ccccc23)cc1	LNCaP	cell growth or viability, MTT	48 h	> 100000 nM
COc1ccc(C(=O)O[C@@H]2CN3Cc4c(cc5c(c4OC)OCO5)[C@@]24C=C[C@H](OC)C[C@@H]34)cc1	MOLT-4	cell growth or viability, WST-1		> 10000 nM
CN1CCN(c2ccc3nc(-c4c(N)c5c(F)cccc5[nH]c4=O)[nH]c3c2)CC1	SW780	cell growth or viability, MTT	5 days	450 nM
FC(F)(F)c1ccc(C(c2c[nH]c3ccccc23)c2c[nH]c3ccccc23)cc1	LNCaP	cell growth or viability, MTT	48 h	13000 nM

SMILES	cell line	assay	conditions	IC50
CC(C)(C)OC(=O)NCCOc1cc(NC(=O)c2cnccn2)c2ncccc2c1	MIA PaCa-2	cell growth or viability, MTT	72 h	< 1000 nM
OC[C@H]1O[C@@H](Oc2cc3c(O)cc(O)cc3[o+]c2-c2ccc(O)c(O)c2)[C@H](O)[C@@H](O)[C@@H]1O	SW780	cell growth or viability, ATP luminescence	72 h	169000 nM
CC(=O)c1cccc(/N=N/c2cc(/C=C/C(=O)O)ccc2O)c1	PaCa-2	cell growth or viability, MTT		> 50000 nM
CC(C)n1cc(C(c2ccc(/C=C/C(=O)O)s2)c2cn(C(C)C)c3ccccc23)c2ccccc21	LNCaP	cell growth or viability, MTT	48 h	26000 nM
O=C(O)/C=C/c1ccc(O)c(O)c1	PaCa-2	cell growth or viability, MTT		5100 nM
COC(=O)CCC1=CC2C=CC=CC1C2C1CCCCC1=O (stereo not shown)	Jurkat	cell growth or viability, flow cytometry		159 nM
O=c1c(O)c(-c2cc(O)c(O)c(O)c2)oc2cc(O)cc(O)c12	SW780	cell growth or viability, ATP luminescence	72 h	20900 nM
CC[C@@]1(O)C(=O)OCc2c1cc1n(c2=O)Cc2cc3ccccc3nc2-1	RPMI 8402	cell growth or viability, MTT	96 h	4 nM
CC(=O)c1cccc(N=Nc2c(C(=O)O)cc(O)c(O)c2O)c1	PaCa-2	cell growth or viability, MTT		9600 nM
COc1cc(N2CCC(N3CCN(C)CC3)CC2)ccc1Nc1ncc(Cl)c(Nc2ccccc2S(=O)(=O)C(C)C)n1	Rh4	cell growth or viability	72 h	90 nM
O=C(O)c1ccc(C(c2c[nH]c3ccccc23)c2c[nH]c3ccccc23)cc1	LNCaP	cell growth or viability, MTT	48 h	21000 nM
COc1c2c(cc3c1OCO3)[C@]13C=C[C@H](OC)C[C@H]1N(C2)C[C@H]3OC(=O)c1cccc(C)c1	MOLT-4	cell growth or viability, WST-1		> 10000 nM
CC(C)C[C@H](NC(=O)[C@H](Cc1ccccc1)NC(=O)c1cnccn1)B(O)O	COV434	cell growth or viability, ATP luminescence		16 nM
Cc1ccc2c(c1)c(C(c1ccc(/C=C/C(=O)O)s1)c1cn(C(C)C)c3ccc(C)cc13)cn2C(C)C	LNCaP	cell growth or viability, MTT	48 h	< 3000 nM
NCc1cc2c(-c3ccccc3)n[nH]c2c(Nc2ccccc2)n1	MIA PaCa-2	cell growth or viability, MTS	48 h	2300 nM
